Assay outcomes: PubChem, several laboratories
SMARCA2 activ = SMARCA2 function activation, primary screen; MG213 cells, MMTV-luciferase reporter, dexamethasone, overnight; activation, % at 9.1 µM; 370,000 compounds, 1% hits; AID 652017; in the data active means activation above about 7.8%
MC4R ag barr = human MC4R agonism via beta-arrestin; 360,000 compounds, 0.98% hits; activation, % at 8.9 µM; AID 540308; U2OS MC4R beta-arrestin complementation, luminescence; percent of melanotan II response, DMSO zero;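 active means activation above a per-plate cutoff, the mean activation of sample wells on that plate plus 3 SD, cut at about 8% in these data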
Target sequence (P32245 whole entry, looked up): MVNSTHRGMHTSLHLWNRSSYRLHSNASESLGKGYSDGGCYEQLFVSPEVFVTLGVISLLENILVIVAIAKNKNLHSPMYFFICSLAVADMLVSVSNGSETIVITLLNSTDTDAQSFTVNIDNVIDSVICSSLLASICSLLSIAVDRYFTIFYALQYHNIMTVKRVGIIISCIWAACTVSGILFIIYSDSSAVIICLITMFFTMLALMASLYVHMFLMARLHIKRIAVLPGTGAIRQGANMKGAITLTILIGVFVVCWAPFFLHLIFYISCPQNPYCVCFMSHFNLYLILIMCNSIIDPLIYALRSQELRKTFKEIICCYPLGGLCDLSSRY
F508del corr = CFTR F508del correction in bronchial cells; 350,000 compounds, 0.36% hits; CFBE cells, YFP halide quenching; stimulated with forskolin plus potentiator P3; % fluorescence drop versus neutral controls; activity (quench increase), % at 7.58 µM;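 active means mean added fluorescence quench of at least 8% versus neutral control, with both replicates also reaching 8%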;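 further: cells transiently co-express mutant CFTR-F508del with the halide-sensitive YFP; corrector assay measuring rescue of mutant channel to the surface after 24 h compound exposure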
MC4R antag cAMP = human MC4R antagonism in cAMP assay; inhibition, % at 6.5 µM; AID 540295; P32245; 360,000 compounds, 0.48% hits; MC4R-expressing cells, MTII-stimulated cAMP, LANCE TR-FRET;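 active means inhibition above its plate's cutoff, the mean of tested wells on that plate plus 3 SD, cut at about 29% in these data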
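Material: U2OS-MC4R stable cell line | Reagent: Melanotan II challenge after compound preincubation | Doses: One concentration, 6.5 µM nominal | Incubation: 30-min compound preincubation, 1-h Melanotan II challenge, 1-h detection, room temperature | Signal: TR-FRET cAMP assay | Replicates: One well per compound, no replicates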
SMARCA2 conf = confirmation of SMARCA2 (BRM) function activators. shares compounds with SMARCA2 activ. MG213 cells, MMTV-luciferase with dexamethasone, luminescence, overnight; MG213 cells expressing E1A, Rb sequestered; DMSO wells 0%, reference activator 100%. activation, % at 9.1 µM. 3,500 compounds, 30% hits. AID 652260;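 active means activation above its plate's cutoff, the mean activation of tested wells plus 3 SD, cut at about 7.9% in these data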
GAL4-VP16 Luc = activates GAL4-VP16 luciferase, flagging SMARCA2 activator hits. shares compounds with SMARCA2 activ. HEK293 GAL4-VP16 pG5luc reporter, luciferase luminescence; scaled: DMSO wells 0%, SAHA wells 100%. activation, % at 9.1 µM. 3,500 compounds, 41% hits;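 active means activation above the solvent-only control well mean plus 3 SD, averaged across control plates, cut at about 5.2% in these data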
Numbers stand for hits; – = inactive; · = no result shown. An excerpt weighted towards active compounds, which were near 2.1% of everything screened.

SMILES	SMARCA2 activ	MC4R ag barr	F508del corr	MC4R antag cAMP	SMARCA2 conf	GAL4-VP16 Luc
C[C@@H]1CN([C@@H](C)CO)C(=O)Cc2cc(NS(=O)(=O)c3cccs3)ccc2O[C@H]1CN(C)CC1CC1	·	·	–	·	·	·
C/C(=N\NC(=O)Cc1c(C)[nH][nH]c1=O)c1ccc(Cl)c(Cl)c1	8.0	–	–	–	–	–
CCOc1ccc2nc(NC(=O)CSc3cn[nH]n3)sc2c1	12	–	–	–	8.2	13
COc1cc(C=O)ccc1OCc1ccccc1Br	15	–	·	–	–	8.0
Cc1ccc(OCC(=O)Nc2cccc(C)n2)c(C)c1	10.5	–	·	–	–	11.6
CCNC(=O)Nc1ccc2c(c1)C(=O)N(C)[C@@H]1CC[C@H](CC(=O)Nc3ccccc3)O[C@@H]1CO2	·	·	–	·	·	·
COc1ccc2c(c1OC)C(=O)N(c1cccc(C(F)(F)F)c1)C2	8.5	–	·	–	–	8.9
Cc1nc(CNS(=O)(=O)c2ccc(F)cc2)cs1	8.4	–	–	–	–	–
CC1CCN(C(=S)NC(=O)c2cccc([N+](=O)[O-])c2)CC1	8.6	–	–	–	–	–
COc1ccccc1NC(=O)N[C@@H]1C=C[C@@H](CC(=O)N[C@@H](C)c2ccccc2)O[C@@H]1CO	·	·	–	·	·	·
COc1ccccc1C(=O)Nc1ccc2c(c1)OC[C@H](C)N(CC1CC1)C[C@@H](C)[C@H](OC)CN(C)C2=O	·	·	–	·	·	·
S=c1[nH]nc(-c2cc(-c3ccccc3)n[nH]2)n1/N=C/c1c(Cl)cccc1Cl	–	–	–	–	·	·
Cc1cccc(-c2nnc(-c3ccc4ccccc4c3)o2)c1	11	–	–	–	–	–
COC(=O)/C=C1\OCc2cc(C)ccc21	13	·	–	·	–	–
Cn1nc([N+](=O)[O-])nc1S(C)(=O)=O	52	–	–	–	49	–
COc1ccc(-c2cn(-c3ccc(C)cc3)c(=O)n2CC(=O)Nc2ccc(OC)cc2OC)cc1	8.8	–	·	–	–	–
COc1ccc(NC(=O)c2sccc2C)cn1	14	–	–	–	–	–
CC(=O)c1cc(NC(=O)c2cccc(C(F)(F)F)c2)c(=O)oc1/C=C/N(C)C	–	–	·	–	·	·
O=C(c1cccnc1)N1CC2(C1)[C@H](c1ccccc1)[C@@H](CO)N2Cc1ccccc1	·	·	–	·	·	·
COC(=O)C(CC(C)C)NC(=O)/C=C/c1ccccc1Cl (configuration not stated)	–	–	·	–	·	·
COc1cccc(C(=O)O/N=C(\N)CS(=O)(=O)c2ccccc2)c1	12	–	–	–	–	–
COc1ccc(NC(=O)Nc2ccc3c(c2)C(=O)N([C@@H](C)CO)C[C@@H](C)[C@@H](CN(C)S(=O)(=O)c2ccc(C)cc2)OCCCC[C@@H](C)O3)cc1	·	·	–	·	·	·
Clc1ccc(Nc2nc(-c3ccncc3)cs2)cc1	–	–	·	–	·	·
O=c1c2ccccc2nnn1CCc1ccccc1	10.1	–	–	–	10.6	10.3
CN(C)C(=O)[C@H]1[C@H](CO)[C@H]2Cn3c(ccc(-c4ccncc4)c3=O)[C@@H]1N2CC1CCCC1	·	·	–	·	·	·
SMILES	SMARCA2 activ	MC4R ag barr	F508del corr	MC4R antag cAMP	SMARCA2 conf	GAL4-VP16 Luc
COc1cc(OC)nc(C(NC(=O)C2CCN(Cc3c[nH]c4ccccc34)CC2)c2ccc(Cl)cc2)n1 (configuration not stated)	12	–	–	–	–	–
CCOC(=O)NC(=O)/C(C#N)=C\Nc1sccc1C(=O)OC	–	–	–	–	·	·
O=C(N/N=C/c1ccc([N+](=O)[O-])cc1)c1cnccn1	–	·	–	·	·	·
CC1CC(C)CN(C(=O)c2ccc(S(=O)(=O)N3CC(C)CC(C)C3)cc2)C1 (configuration not stated)	–	–	–	–	·	·
N#Cc1c(/N=C/N2CCOCC2)sc2c1CCCCC2	17.7	–	·	–	–	11.7
Cc1noc(C)c1S(=O)(=O)Nc1ccc2c(c1)CC(=O)N([C@@H](C)CO)C[C@H](C)[C@@H](CN(C)Cc1ccncc1)O2	·	·	–	·	·	·
CC(NC(=O)COC(=O)c1ccc(N2CCCC2=O)cc1)c1ccc(F)cc1 (configuration not stated)	9.4	–	–	–	–	–
C[C@H](CO)N1C[C@H](C)[C@H](CN(C)S(=O)(=O)c2ccccc2)Oc2ccc(NS(C)(=O)=O)cc2CC1=O	·	·	–	·	·	·
COC(=O)C1=C(C)N(Cc2ccccc2)C(=NCc2ccc(OC)cc2)N[C@H]1c1cccc(F)c1	–	–	–	–	·	·
O=C(NCCc1ccc(F)cc1)C1CCN(C(=O)Nc2ccccc2)CC1	8.0	–	–	–	–	–
CCN1CCCC1CNC(=O)c1ccc2c(c1)NC(=O)/C(=C\c1ccc(OC)c(OC)c1)S2 (configuration not stated)	8.6	–	–	–	12	–
Cc1ccc(SCC(=O)Nc2ccc(N3CCN(C)CC3)c(F)c2)cc1	11	–	·	–	–	–
CN(C)c1ccc(/C=N\NC(=O)c2csnn2)cc1	8.4	–	·	–	15	10
COc1cccc(NC(=O)N2CC(=O)N3[C@H](CO)[C@@H](c4ccc(C5=CCCCC5)cc4)[C@H]3C2)c1	·	·	–	·	·	·
O=C(O)c1cccc(Nc2c([N+](=O)[O-])c(=O)oc3ccccc23)c1	8.9	–	–	–	–	–
Cc1ccc2nc(SCn3nnc4ccccc4c3=O)[nH]c2c1	8.4	–	–	–	8.1	13.1
CC1CCc2sc3ncn4nc(C(=O)NCc5ccco5)nc4c3c2C1 (configuration not stated)	–	–	·	–	·	·
C[C@@H]1CN([C@H](C)CO)C(=O)Cc2cc(N(C)C)ccc2O[C@H]1CN(C)S(=O)(=O)c1ccccc1	·	·	–	·	·	·
Nc1cccn2c(-c3ccc(Cl)cc3)cnc12	9.3	–	–	–	15	20
COCCNC(=O)c1cc(-c2ccc3c(c2)OCO3)on1	–	–	·	–	·	·
CCCc1ncc(C[n+]2ccccc2C)c(N)n1	9.1	–	–	–	–	–
Cc1sc(NC(=O)c2ccc(Br)s2)c(C(N)=O)c1C	9.1	–	·	–	–	9.6
O=C(N[C@H]1CC[C@H](CC(=O)N2CCc3ccccc3C2)O[C@@H]1CO)C1CC1	·	·	–	·	·	·
CCc1ccc(C(O)c2ncc(-c3ccccc3F)[nH]2)cc1 (configuration not stated)	13.3	–	–	–	–	–
CN(C(=O)COC(=O)c1ccc2c(c1)OCO2)C1CCCCC1	9.9	–	–	–	–	–
O=C(N/N=C/c1ccncc1)c1ccccn1	–	–	–	–	·	·
COC(=O)C[C@H]1C[C@H]2c3cc(NS(=O)(=O)c4cccc(OC)c4)ccc3O[C@H]2[C@H](CO)O1	·	·	–	·	·	·
C[C@H](CO)N1C[C@H](C)[C@@H](CN(C)C(=O)CCC(F)(F)F)OCc2cn(nn2)CCCC1=O	8.4	·	–	·	–	–
